Test results taken from ChEMBL document CHEMBL3244219, “Synthesis of [1-sarcosine, 8-O-methylserine]angiotensin II and 1-substituted analogues of [8-threonine]angiotensin II as antagonists of angiotensin II” (J Med Chem, 1977).
Where a SMILES comes first, the peptide text is derived from it. [ ]: non-standard residue; d: D form. The star is where a group is joined. Guanidinoacetyl = N=C(N)NCC(=O)*; NMeI = CC[C@H](C)[C@H](NC)C(=O)O; Me2Gly = CN(C)CC(=O)*; Sar = CNCC(=O)O

Columns and labels:
Rattus norvegicus [1] = experiment: Pressor activity in ganglion-blocked vagotomized rat assessed as rise in blood pressure at 250 ng/kg/min, iv administered as infusion measured after 3 mins relative to control; type: functional
Procedure, shortened: (§1)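 Vagotomized, ganglion-blocked rats were infused with the analogue. Rise in blood pressure (mmHg) was read at 3, 10 and 30 min of infusion. Values are mean ± error over several rats per analogue.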

Rattus norvegicus [2] = experiment: Pressor activity in ganglion-blocked vagotomized rat assessed as angiotensin 2 ED20 at 250 ng/kg/min, iv administered as infusion measured during infusion
Rattus norvegicus [3] = experiment: Pressor activity in ganglion-blocked vagotomized rat assessed as rise in blood pressure at 250 ng/kg/min, iv administered as infusion measured after 30 mins relative to control; type: functional; procedure, shortened: as §1
Rattus norvegicus [4] = experiment: Pressor activity in ganglion-blocked vagotomized rat assessed as rise in angiotensin 2 ED20 at 250 ng/kg/min, iv administered as infusion measured during infusion relative to untreated control
Rattus norvegicus [5] = experiment: Pressor activity in ganglion-blocked vagotomized rat assessed as rise in blood pressure at 250 ng/kg/min, iv administered as infusion measured after 10 mins relative to control; type: functional; procedure, shortened: as §1
[6] = Antagonist activity at angiotensin 2 receptor in rabbit aortic strip assessed as inhibition of contractile activity; conditions: Oryctolagus cuniculus; read-out: pA2 (converted)
Procedure, shortened: (§2)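 Rabbit aortic strips; the antagonist opposes angiotensin II-induced contraction. pA₂ is the negative log molar antagonist concentration that reduces the effect of a doubled agonist concentration to that of a single one. It is derived as pA₂ = (log K₂)/n, where n is the slope of log(dose ratio − 1) vs. −log antagonist concentration and K₂ is the y-intercept.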

Rattus norvegicus [7] = experiment: Pressor activity in ganglion-blocked vagotomized rat administered as bolus injection relative to [Asp1,Ile8]angiotension 2; type: functional
Procedure, shortened: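 Vagotomized, ganglion-blocked rats received a bolus injection of the analogue. Pressor activity is expressed as percent relative to [Asp¹,Ile⁸]angiotensin II, set at 100.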

Oryctolagus cuniculus = species: Oryctolagus cuniculus; experiment: Binding affinity to angiotensin 2 receptor in rabbit aortic strip; procedure, shortened: as §2
Rattus norvegicus [8] = experiment: Pressor activity in ganglion-blocked vagotomized rat assessed as rise in blood pressure at 250 ng/kg/min, iv administered as infusion measured after 10 mins relative to control
Rattus norvegicus [9] = experiment: Pressor activity in ganglion-blocked vagotomized rat assessed as rise in blood pressure at 250 ng/kg/min, iv administered as infusion measured after 30 mins relative to control
Rattus norvegicus [10] = experiment: Pressor activity in ganglion-blocked vagotomized rat assessed as rise in blood pressure at 250 ng/kg/min, iv administered as infusion measured after 3 mins relative to control

log K (Oryctolagus cuniculus)	Compound	Activity (Rattus norvegicus [1]) [mmHg]	ED20 (Rattus norvegicus [2]) [ng]	Activity (Rattus norvegicus [3]) [mmHg]	Ratio (Rattus norvegicus [4])	Activity (Rattus norvegicus [5]) [mmHg]	Kb [6] [nM]	Ratio (Rattus norvegicus [7])	Activity (Rattus norvegicus [8]) [mmHg]	Activity (Rattus norvegicus [9]) [mmHg]	Activity (Rattus norvegicus [10]) [mmHg]
8.39	CC[C@H](C)[C@H](NC(=O)[C@H](Cc1ccc(O)cc1)NC(=O)[C@@H](NC(=O)[C@H](CCCNC(=N)N)NC(=O)CNC)C(C)C)C(=O)N[C@@H](Cc1cnc[nH]1)C(=O)N1CCC[C@H]1C(=O)N[C@H](C(=O)O)[C@@H](C)OC	13.82	95.26	15.06	62.52	15.88	1.74	0.48	–	–	–
2.83	CC[C@H](C)[C@H](NC(=O)[C@H](Cc1ccc(O)cc1)NC(=O)[C@@H](NC(=O)[C@H](CCCNC(=N)N)NC(=O)CN(C)C)C(C)C)C(=O)N[C@@H](Cc1cnc[nH]1)C(=O)N1CCC[C@H]1C(=O)N[C@H](C(=O)O)[C@@H](C)O (Me2Gly-RVYIHPT-OH)	7.5	7.7	11.71	4.49	12.57	29.5	0.38	–	–	–
2.48	CC[C@H](C)[C@H](NC)C(=O)N[C@@H](CCCNC(=N)N)C(=O)N[C@H](C(=O)N[C@@H](Cc1ccc(O)cc1)C(=O)N[C@H](C(=O)N[C@@H](Cc1cnc[nH]1)C(=O)N1CCC[C@H]1C(=O)N[C@H](C(=O)O)[C@@H](C)O)[C@@H](C)CC)C(C)C (H-[NMeI]RVYIHPT-OH)	–	3.59	–	2.37	–	20.9	0.12	6.66	8.05	4.33
2.83	H-RVYIHPT-OH	–	3.01	–	1.47	–	29.5	0.24	1.5	4.5	0.5
2.12	CC[C@H](C)[C@H](NC(=O)[C@H](Cc1ccc(O)cc1)NC(=O)[C@@H](NC(=O)[C@H](CCCNC(=N)N)NC(=O)CNC(=N)N)C(C)C)C(=O)N[C@@H](Cc1cnc[nH]1)C(=O)N1CCC[C@H]1C(=O)N[C@H](C(=O)O)[C@@H](C)O (Guanidinoacetyl-RVYIHPT-OH)	–	1.14	–	1.02	–	58.9	0.15	0.75	3.5	0.5
8.1	CC[C@H](C)[C@H](NC(=O)[C@H](Cc1ccc(O)cc1)NC(=O)[C@@H](NC(=O)[C@H](CCCN=C(N)N)NC(=O)CNC)C(C)C)C(=O)N[C@@H](Cc1c[nH]cn1)C(=O)N1CCC[C@H]1C(=O)N[C@H](C(=O)O)[C@@H](C)O (H-[Sar]RVYIHPT-OH)	9.46	44.55	9.2	26.9	9.66	1.62	0.6	–	–	–
5.58	CC[C@H](C)[C@H](NC(=O)[C@H](Cc1ccc(O)cc1)NC(=O)[C@@H](NC(=O)[C@H](CCCNC(=N)N)NC(=O)CNC)C(C)C)C(=O)N[C@@H](Cc1cnc[nH]1)C(=O)N1CCC[C@H]1C(=O)N[C@@H](COC)C(=O)O	15.66	37	11.16	24.04	16.16	0.219	0.49	–	–	–
